Results reported in ChEMBL document CHEMBL1833825, “3-Aryl-2-[1H-benzotriazol-1-yl]acrylonitriles: a novel class of potent tubulin inhibitors” (Eur J Med Chem, 2011).
Calls of active or inactive are those of the source. The rule behind the calls is not given here.

What was measured:
[1] = Cytotoxicity against human MT4 cells infected with HTLV-1 after 96 hrs by MTT assay; type: cell-based
Procedure, shortened: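 Mock-infected MT-4 cells (CD4+ T-cells carrying integrated HTLV-1 genome) were seeded at 1×10^5 cells/mL in RPMI-1640 with 10% FCS and penicillin/streptomycin. They were given serial compound dilutions for 96 h at 37 °C, 5% CO2, and viability was read by MTT. The value is the concentration reducing viability by 50%. Mean of two experiments; duplicate variation <15%.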

CCRF-SB = test: Antiproliferative activity against human CCRF-SB cells after 96 hrs by MTT assay; type: functional
Procedure, shortened: (§1)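 Hematological lines (CCRF-CEM, CCRF-SB, WIL-2NS) were seeded exponentially growing at 1×10^5 cells/mL in RPMI-1640 with 10% FCS, penicillin G and streptomycin. They were exposed to serial dilutions (from 100 mM DMSO stocks) for 96 h at 37 °C, 5% CO2, then read by MTT. The value is the concentration giving 50% proliferation reduction, with controls allowed ≥3 rounds of multiplication. Mean of two experiments; duplicate variation <15%.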

WIL2-NS = test: Antiproliferative activity against human WIL2-NS cells after 96 hrs by MTT assay; type: functional; procedure, shortened: as §1
HepG2 = test: Antiproliferative activity against human HepG2 cells after 96 hrs by MTT assay; type: functional; conditions: HepG2, 96 h
Procedure, shortened: (§2)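 Solid-tumor lines (SK-MEL-28, MCF-7, SK-MES-1, HepG-2, DU-145) were seeded at 1×10^5 cells/mL in their specific media with 10% FCS plus antibiotics. Serial dilutions of compounds (100 mM DMSO stocks diluted in medium) were applied for 96 h at 37 °C, 5% CO2, with MTT readout. 50% proliferation-inhibition concentration; untreated controls underwent ≥3 multiplication rounds; mean of two experiments, duplicate variation <15%.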

MCF7 = test: Antiproliferative activity against human MCF7 cells after 96 hrs by MTT assay; type: functional; conditions: MCF7, 96 h; procedure, shortened: as §2
SK-MES-1 = test: Antiproliferative activity against human SKMES1 cells after 96 hrs by MTT assay; type: functional; conditions: SK-MES-1, 96 h; procedure, shortened: as §2
SK-MEL-28 = test: Antiproliferative activity against human SK-MEL-28 cells after 96 hrs by MTT assay; type: functional; conditions: SK-MEL-28, 96 h; procedure, shortened: as §2
K562 [2] = test: Cell cycle arrest in human K562 cells assessed as accumulation at S phase at total growth inhibitory compound concentration 24 hrs using propidium iodide staining by FACS analysis (reference value: 47%); type: functional; set-up: scale not given: the % may be the effect or the level left
[3] = Displacement of [3H]paclitaxel from biotin-labeled tubulin after 2 hrs by competitive scintillation proximity assay
DU-145 = test: Antiproliferative activity against human DU145 cells after 96 hrs by MTT assay; type: functional; conditions: DU-145, 96 h, read-out: CC50; procedure, shortened: as §2
[4] = Displacement of [3H]colchicine from biotin-labeled tubulin after 2 hrs by competitive scintillation proximity assay
Procedure, shortened: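 Scintillation proximity format: biotinylated tubulin, reconstituted per manufacturer, was incubated with [3H]colchicine and diluted compound in binding buffer at 37 °C for 2 h. Streptavidin-coated yttrium SPA beads were then added and bound radioactivity counted. IC50 came from nonlinear regression.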

K562 [5] = test: Cell cycle arrest in human K562 cells assessed as accumulation at G2/M phase at total growth inhibitory compound concentration 24 hrs using propidium iodide staining by FACS analysis (reference value: 18%); type: functional; set-up: scale not given: the % may be the effect or the level left
K562 [6] = test: Cell cycle arrest in human K562 cells assessed as accumulation at G0/G1 phase at total growth inhibitory compound concentration 24 hrs using propidium iodide staining by FACS analysis (reference value: 35%); type: functional; set-up: scale not given: the % may be the effect or the level left
CCRF-CEM = test: Antiproliferative activity against human CCRF-CEM cells after 96 hrs by MTT assay; type: functional; conditions: read-out: CC50; procedure, shortened: as §1

N#C/C(=C\c1ccc(Cl)cc1Cl)n1nnc2ccccc21
CC50 at 96 h [1]: 6 µM

COc1cc([C@@H]2c3cc4c(cc3[C@@H](O[C@@H]3O[C@@H]5CO[C@@H](C)O[C@H]5[C@H](O)[C@H]3O)[C@H]3COC(=O)[C@H]23)OCO4)cc(OC)c1O [ETOPOSIDE]
CC50 (CCRF-SB): 0.1 µM
CC50 (WIL2-NS): 0.2 µM
CC50 (HepG2): 0.7 µM
CC50 (MCF7): 1 µM
CC50 (SK-MES-1): 0.3 µM
CC50 (SK-MEL-28): 1.2 µM
CC50 at 96 h [1]: 0.09 µM

Cc1cc2nnn(/C(C#N)=C/c3ccc4c(c3)OCO4)c2cc1C
CC50 at 96 h [1]: 1.3 µM

N#C/C(=C\c1ccco1)n1nc2ccccc2n1
CC50 at 96 h [1]: 375 µM

N#C/C(=C\c1ccc(C(=O)O)cc1)n1nnc2ccccc21
CC50 at 96 h [1]: 17 µM

N#C/C(=C\c1ccc2c(c1)OCO2)n1nnc2ccccc21
Activity (K562 [2]): 22.67%
inhibition [3]: inactive
IC50 (50% proliferation-inhibition concentration) (DU-145): 3.4 µM
CC50 (CCRF-SB): 0.6 µM
CC50 (WIL2-NS): 0.6 µM
CC50 (HepG2): 3.1 µM
IC50 [4]: 0.85 µM
Activity (K562 [5]): 66.34%
Activity (K562 [6]): 10.9%
CC50 (MCF7): 1.3 µM
CC50 (SK-MES-1): 3.3 µM
IC50 (50% antiproliferative concentration) (CCRF-CEM): 0.9 µM
CC50 (SK-MEL-28): 3.3 µM
CC50 at 96 h [1]: 0.1 µM

N#C/C(=C\c1ccccc1[N+](=O)[O-])n1nnc2ccccc21
CC50 at 96 h [1]: 31 µM

N#C/C(=C\c1ccc(Cl)cc1)n1nc2ccccc2n1
CC50 at 96 h [1]: 16 µM

N#C/C(=C\c1ccccc1I)n1nnc2ccccc21
CC50 at 96 h [1]: 25 µM

N#C/C(=C\c1ccc(Br)cc1)n1nnc2cc(Cl)c(Cl)cc21
IC50 (50% proliferation-inhibition concentration) (DU-145): 7 µM
CC50 (CCRF-SB): 12 µM
CC50 (WIL2-NS): 18 µM
CC50 (HepG2): 12 µM
CC50 (MCF7): 8.4 µM
CC50 (SK-MES-1): 10 µM
IC50 (50% antiproliferative concentration) (CCRF-CEM): 5.3 µM
CC50 (SK-MEL-28): 10 µM
CC50 at 96 h [1]: 5.4 µM

Cc1ccc(/C=C(\C#N)n2nnc3ccccc32)cc1
IC50 (50% proliferation-inhibition concentration) (DU-145): 0.5 µM
CC50 (CCRF-SB): 0.07 µM
CC50 (WIL2-NS): 0.2 µM
CC50 (HepG2): 2.2 µM
CC50 (MCF7): 0.7 µM
CC50 (SK-MES-1): 1.7 µM
IC50 (50% antiproliferative concentration) (CCRF-CEM): 0.2 µM
CC50 (SK-MEL-28): 0.3 µM
CC50 at 96 h [1]: 0.5 µM

N#C/C(=C\c1ccccc1)n1nnc2ccccc21
CC50 at 96 h [1]: 4 µM

N#C/C(=C\c1cccc([N+](=O)[O-])c1)n1nnc2cc(C(F)(F)F)ccc21
CC50 at 96 h [1]: 0.7 µM

N#C/C(=C\c1cccs1)n1nc2ccccc2n1
CC50 at 96 h [1]: 132 µM

COc1ccc(/C=C(\C#N)n2nnc3ccc(C(F)(F)F)cc32)cc1
CC50 at 96 h [1]: 200 µM

N#C/C(=C\c1ccccc1)n1nc2ccccc2n1
CC50 at 96 h [1]: 12 µM

N#C/C(=C\c1ccc(C(=O)O)cc1)n1nc2ccccc2n1
CC50 at 96 h [1]: 16 µM

Cc1ccc(/C=C(\C#N)n2nnc3cc(Cl)c(Cl)cc32)cc1
Activity (K562 [2]): 15.5%
IC50 (50% proliferation-inhibition concentration) (DU-145): 17 µM
CC50 (CCRF-SB): 2.8 µM
CC50 (WIL2-NS): 7 µM
CC50 (HepG2): 21 µM
Activity (K562 [5]): 67%
Activity (K562 [6]): 18.5%
CC50 (MCF7): 27 µM
CC50 (SK-MES-1): 27 µM
IC50 (50% antiproliferative concentration) (CCRF-CEM): 2.8 µM
CC50 (SK-MEL-28): 20 µM
CC50 at 96 h [1]: 1.7 µM

N#C/C(=C\c1ccc(Cl)cc1)n1nnc2ccccc21
CC50 at 96 h [1]: 0.4 µM

COc1ccc(/C=C(\C#N)n2nnc3ccccc32)cc1OC
CC50 at 96 h [1]: 7.5 µM

N#C/C(=C\c1ccc(Br)cc1)n1nnc2ccccc21
Activity (K562 [2]): 22.41%
IC50 (50% proliferation-inhibition concentration) (DU-145): 1.7 µM
CC50 (CCRF-SB): 0.3 µM
CC50 (WIL2-NS): 0.6 µM
CC50 (HepG2): 2.1 µM
Activity (K562 [5]): 35.34%
Activity (K562 [6]): 42.25%
CC50 (MCF7): 0.7 µM
CC50 (SK-MES-1): 2.4 µM
IC50 (50% antiproliferative concentration) (CCRF-CEM): 0.4 µM
CC50 (SK-MEL-28): 1.1 µM
CC50 at 96 h [1]: 0.4 µM

COc1ccc(/C=C(\C#N)n2nnc3ccccc32)cc1
Activity (K562 [2]): 24%
IC50 (50% proliferation-inhibition concentration) (DU-145): 0.6 µM
CC50 (CCRF-SB): 0.09 µM
CC50 (WIL2-NS): 0.1 µM
CC50 (HepG2): 0.8 µM
Activity (K562 [5]): 70.5%
Activity (K562 [6]): 5.5%
CC50 (MCF7): 0.1 µM
CC50 (SK-MES-1): 0.6 µM
IC50 (50% antiproliferative concentration) (CCRF-CEM): 0.2 µM
CC50 (SK-MEL-28): 0.2 µM
CC50 at 96 h [1]: 0.05 µM

Sc1ncnc2nc[nH]c12 [MERCAPTOPURINE ANHYDROUS]
CC50 (CCRF-SB): 1.1 µM
CC50 (WIL2-NS): 3 µM
CC50 (HepG2): 8 µM
CC50 (MCF7): 3.2 µM
CC50 (SK-MES-1): 58 µM
CC50 (SK-MEL-28): 15 µM
CC50 at 96 h [1]: 0.1 µM

COc1cccc(/C=C(\C#N)n2nnc3ccccc32)c1
CC50 at 96 h [1]: 4.7 µM

COc1ccc(/C=C(\C#N)n2nc3ccccc3n2)cc1OC
CC50 at 96 h [1]: 360 µM

Cc1cc2nnn(/C(C#N)=C/c3ccc(Cl)cc3)c2cc1C
CC50 at 96 h [1]: 24 µM

COc1ccccc1/C=C(\C#N)n1nnc2ccccc21
CC50 at 96 h [1]: 8.3 µM

N#C/C(=C\c1ccc([N+](=O)[O-])cc1)n1nc2ccccc2n1
CC50 at 96 h [1]: 0.4 µM

Cc1ccc(/C=C(\C#N)n2nc3ccccc3n2)cc1
CC50 at 96 h [1]: 20 µM

N#C/C(=C\c1ccc(F)cc1)n1nc2ccccc2n1
CC50 at 96 h [1]: 32 µM

N#C/C(=C\c1cccc([N+](=O)[O-])c1)n1nnc2ccccc21
CC50 at 96 h [1]: 0.4 µM

N#C/C(=C\c1ccc2c(c1)OCO2)n1nnc2ccc(C(F)(F)F)cc21
CC50 at 96 h [1]: 52 µM

COc1cc(/C=C(\C#N)n2nnc3ccccc32)cc(OC)c1OC
CC50 at 96 h [1]: 2.5 µM

COc1ccc(/C=C(\C#N)n2nnc3cc(Cl)c(Cl)cc32)cc1
IC50 (50% proliferation-inhibition concentration) (DU-145): > 100 µM
CC50 (CCRF-SB): > 100 µM
CC50 (WIL2-NS): > 100 µM
CC50 (HepG2): > 100 µM
CC50 (MCF7): > 100 µM
CC50 (SK-MES-1): > 100 µM
IC50 (50% antiproliferative concentration) (CCRF-CEM): > 100 µM
CC50 (SK-MEL-28): > 100 µM
CC50 at 96 h [1]: 14 µM

Cc1cc2nnn(/C(C#N)=C/c3cccc([N+](=O)[O-])c3)c2cc1C
CC50 at 96 h [1]: 0.5 µM
